# Only some compounds are listed: those with a hit (about 4.1% of all), similar ones and a draw of the others.
# MC4R barr agon = activates human MC4R beta-arrestin recruitment | U2OS MC4R beta-arrestin complementation, luminescence; percent of melanotan II response, DMSO zero | hit rate 0.98% among 360,000 | activation, % at 8.9 µM;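 active = activation above a per-plate cutoff, the mean activation of sample wells on that plate plus 3 SD, cut at about 8% in these data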
# Target sequence (P32245 whole entry, looked up): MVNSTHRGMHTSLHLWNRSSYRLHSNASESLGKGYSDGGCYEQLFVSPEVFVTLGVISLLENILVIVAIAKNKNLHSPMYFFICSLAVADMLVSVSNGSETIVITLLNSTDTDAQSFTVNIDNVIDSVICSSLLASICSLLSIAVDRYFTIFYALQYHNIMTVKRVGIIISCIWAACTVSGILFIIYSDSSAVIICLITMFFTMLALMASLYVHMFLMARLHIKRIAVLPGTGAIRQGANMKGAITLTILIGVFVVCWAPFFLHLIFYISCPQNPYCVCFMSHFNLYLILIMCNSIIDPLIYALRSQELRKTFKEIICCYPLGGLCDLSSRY
# MPTP inh = blocks calcium-induced mitochondrial swelling | isolated mouse mitochondria, Ca2+ swelling absorbance, 30 min | inhibition, % at 10 µM | hit rate 1.4% among 360,000 | AID 602449;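 active = inhibition of 50% or more, scaled per plate between neutral and stimulator controls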;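 note: 0% = DMSO wells given calcium and 100% = 1 mM EGTA wells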
# MC4R antag cAMP = blocks human MC4R cAMP signaling | P32245 | inhibition, % at 6.5 µM | MC4R-expressing cells, MTII-stimulated cAMP, LANCE TR-FRET | AID 540295 | hit rate 0.48% among 360,000;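 active = inhibition above its plate's cutoff, the mean of tested wells on that plate plus 3 SD, cut at about 29% in these data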;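 note: 0% = Melanotan II alone and 100% = Melanotan II plus saturating MCL0020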
#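 Material – human MC4R-expressing U2OS cells · Repeats – no replicates · Detection – TR-FRET with Eu-cAMP and labeled anti-cAMP, 671 nm · Times – compound 30 min, challenge 1 h, detection 1 h · Compound – single nominal compound dose of 6.5 µM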
# SMARCA2 activ = SMARCA2 function activation, primary screen | AID 652017 | hit rate 1% among 370,000 | MG213 cells, MMTV-luciferase reporter, dexamethasone, overnight | activation, % at 9.1 µM; in the data active = activation above about 7.8%;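 note: 0% = vehicle wells and 100% = reference activator wells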
# ATG4B inh = inhibitors of human ATG4B cysteine protease | Q9Y4P1 | ATG4B cleavage of LC3-PLA2, NBD-HPC fluorescence, 1 h | inhibition, % at 8.33 µM | hit rate 0.51% among 340,000 | AID 504462; in the data active = inhibition above about 40%
# MPTP counter = mitochondrial membrane potential, counter-screen. inhibition, % at 10 µM. isolated mitochondria, Rhodamine 123 fluorescence. hit rate 78% among 5,000. shares compounds with MPTP inh. AID 624504; in the data active = inhibition above about 22%;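 note: 0% = DMSO vehicle and 100% = positive control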
# MPTP swell DR = dose response confirmation of mitochondrial permeability transition pore inhibitors; shares compounds with MPTP inh; AID 651561; isolated mitochondria swelling, absorbance; hit rate 58% among 780; IC50, µM; in the data active = IC50 below about 20 µM
# MPTP counter DR = counter-screen for mitochondrial permeability transition pore inhibitors, dose response. shares compounds with MPTP inh. isolated mitochondria counterscreen, fluorescence read-out. IC50, µM. hit rate 49% among 780. AID 651564; in the data active = IC50 below about 80 µM
# Numbers without * were called inactive; i = inactive; · = no result given; ! = repeats disagree.
SMILES,MC4R barr agon,MPTP inh,MC4R antag cAMP,SMARCA2 activ,ATG4B inh,MPTP counter,others
C(=C\c1ccccc1)/C=N/Nc1nc2ccccc2s1,7,8,-2,1,6,·,
COc1ccc2[nH]c3c(c2c1)CCN[C@]31C(=O)N(Cc2ccccc2)c2ccccc21,·,·,·,-2,·,·,
Cc1ccc([N+](=O)[O-])cc1N=Nc1c(-c2ccc([N+](=O)[O-])cc2)[nH]n(C(N)=S)c1=O,-2,99*,9,·,6,69*,
O=C(C1CC1)N1N=C(c2ccc(Cl)cc2)CC1(O)C(F)(F)F (stereo unspecified),1,0,-4,-1,-5,·,
COC(=O)C1=C(C)N(C)C(=NCc2cc(OC)c(OC)c(OC)c2)NC1c1cccc(C(F)(F)F)c1 (stereo unspecified),·,·,·,0,·,·,
CC(OCC(O)CNCC1COc2ccccc2O1)c1ccc(Cl)cc1 (stereo unspecified),2,86*,9,-1,-6,-6,MPTP swell DR=15*;MPTP counter DR=58*
NC(=O)c1cccnc1Nc1cccc(F)c1,1,1,-8,0,-4,·,
Nn1c(SCC(=O)Nc2cc(C(F)(F)F)ccc2Cl)nnc1-c1n[nH]c2c1CCC2,·,·,·,-6,·,·,
COC(=O)N1Cc2ccnnc2CC1c1ccccc1-c1ccc(OC)cc1 (stereo unspecified),·,·,·,-4,·,·,
O=C(Nc1ccc(Cl)c(Cl)c1)C1CC(=O)N(c2ccc(Br)cc2)C1 (stereo unspecified),-1,63*,3,-1,4,87*,
Cc1ccc(S(=O)(=O)Nc2ccc3cc([N+](=O)[O-])ccc3c2[N+](=O)[O-])cc1,-3,88*,10,-8,-4,79*,
CC(C)c1ccc(NC(=O)c2snc3ccc(Cl)cc23)cc1,2,74*,-5,4,-1,74*,
O=C(OCc1cn(Cc2ccc(F)c(F)c2)nn1)N1CCCC1,·,·,·,1,·,·,
Cc1ccc(N2C(=O)C3CC(c4ccccc4)=C4C5C=CC(C6C(=O)N(c7ccc(C)cc7C)C(=O)C56)C4C3C2=O)c(C)c1 (stereo unspecified),0,1,6,·,-3,·,
O=[N+]([O-])c1ccc(N/N=C/c2sc(N3CCOCC3)nc2-c2ccccc2)c(S(=O)(=O)Nc2ccc(Cl)cc2)c1,-2,86*,25,-2,13,76*,
O=C(NC(NC(=S)Nc1ccc(Cl)cc1Cl)C(Cl)(Cl)Cl)c1cccc([N+](=O)[O-])c1 (stereo unspecified),-1,94*,-2,-3,10,80*,
Cn1c(NCc2c(O)ccc3ccccc23)nc2ccccc21,-2,51*,7,-3,-18,45*,
FC(F)Oc1ccc(NC(=S)NCc2ccccc2)cc1Cl,-2,100*,7,-2,36,82*,
COCC(=O)N1CCC(C(=O)NCC2COc3ccccc3O2)CC1 (stereo unspecified),·,·,·,-1,·,·,
O=C(Nc1ccc(Cl)c(Cl)c1)Nc1nnc(CSc2ccccc2)s1,0,75*,-3,-6,-3,40*,
CC[C@@H](CCCc1ccc(OC)cc1)CCC(=O)N(c1ccccc1)c1ccccc1,·,·,·,-5,·,·,
O=[N+]([O-])c1ccc(Nc2ccc(F)cc2)nc1,-2,18,1,-1,4,·,
O=S(=O)(c1ccc2c(c1)C(=NO)c1cc(S(=O)(=O)N3CCCCC3)ccc1-2)N1CCCCC1,-2,18,26,8,-15,·,
COc1ccc(CCNC(=O)c2cc(-c3ccc(Cl)c(Cl)c3)oc2C)cc1,-1,91*,0,-4,-5,91*,
CCC(C)c1ccc(O)c(NC(=O)c2cncc(Br)c2)c1 (stereo unspecified),1,77*,-14,-2,2,64*,
SMILES,MC4R barr agon,MPTP inh,MC4R antag cAMP,SMARCA2 activ,ATG4B inh,MPTP counter,others
CC(=O)c1cccc(NC(=O)Nc2cnn(Cc3ccc(Cl)cc3Cl)c2)c1,3,73*,-3,-6,15,71*,
CCCCN(CC)CCCNC(=S)Nc1ccc2nc(N3CCN(C)CC3)cc(C)c2c1,0,2,21,2,-1,·,
Cc1ccc(S(=O)(=O)Nc2ccc(N3CCN(C)CC3)nc2)cc1,-1,-1,2,2,2,·,
COC(=O)[C@]12C[C@H](CC(=O)NCC3CCCCC3)C(=O)N(Cc3ccc(Cl)cc3Cl)C1=C[C@H](C(C)(C)C)O[C@@H]2C,·,·,·,0,·,·,
COc1cc(C(=O)N=c2sc3ccccc3n2C)cc(OC)c1OC,3,0,17,-2,-16,·,
CCCc1ccc(Oc2cn[nH]c2-c2ccc(O)cc2O)cc1,5,64*,-1,-2,17,39*,
CCCCN=C(N)NC(=O)c1ccccc1,·,·,·,-1,·,·,
Cc1ccc(C(=O)c2c(C)oc3c2C(=O)C(=O)c2ccccc2-3)cc1,2,0,-6,·,8,·,
CSc1cccc(NC(=O)CCCOc2ccc(Cl)cc2C)c1,1,75*,10,-2,-2,81*,
O=C(NCCNC(=O)c1cc(OCC(F)(F)F)ccc1OCC(F)(F)F)Nc1cccc(C(F)(F)F)c1,1,72*,11,-6,-5,88*,
O=C(Nc1ccc2c(c1)OCO2)c1ccccc1,1,-1,10,7,-14,·,
Cc1ccc(C(C)C)c(OCC(O)CN2CCc3ccccc3C2)c1 (stereo unspecified),7,98*,14,-3,15,92*,
Cc1cc(NC(=O)CSc2nc(-c3ccco3)cc(C(F)(F)F)n2)no1,3,6,-26,0,-10,·,
COC(=O)[C@]12C[C@H](CC(=O)N3CCCC3)C(=O)N(Cc3ccc4c(c3)OCO4)C1=C[C@H](C(C)C)O[C@@H]2C1CC1,·,·,·,5,·,·,
Cc1ccc(NC(=O)CC(O)(C(F)(F)F)C(F)(F)F)c(Br)c1,-2,53*,4,1,3,79*,
COC(=O)[C@]12C[C@H](CC(=O)N3CCSCC3)C(=O)N(Cc3ccc4c(c3)OCO4)C1=C[C@H](C(C)C)O[C@@H]2C1CC1,·,·,·,-1,·,·,
COc1cccc(CN(C)C(=O)[C@H]2O[C@@H](n3cnc4c(=O)[nH]c(N)nc43)[C@H](O)[C@@H]2O)c1,·,·,·,-1,·,·,
O=C(Nc1ccc([N+](=O)[O-])cc1)/C(=C/c1cccc([N+](=O)[O-])c1)NC(=O)C1CCCCC1,-1,98*,10,0,5,75*,
CN(c1ccccc1)S(=O)(=O)c1cccc(C(=O)NNC(=O)c2ccccc2)c1,-2,56*,12,-4,1,38*,
COc1ccccc1-[n+]1c(C)cc(/C=C2\Sc3ccccc3N2C)cc1C,-3,104*,-35,-12,18,102*,
O=S(=O)(c1ccccc1)c1nc(Nc2cccc(O)c2)sc1Cl,-1,54*,3,-4,-15,39*,
Cc1ccc(NC(=S)NNc2ccc(C(=O)O)cc2[N+](=O)[O-])cc1C,-3,54*,2,2,-2,64*,
Cc1ccc(C(C)C)cc1NC(=O)Nc1ccc([N+](=O)[O-])cc1,0,84*,22,-2,6,79*,
